Experimental data as given in ChEMBL document CHEMBL4706575, “Nonpeptidic quinazolinone derivatives as dual nucleotide-binding oligomerization domain-like receptor 1/2 antagonists for adjuvant cancer chemotherapy” (Eur J Med Chem, 2020).
Activity calls are given as the source filed them. The rule behind the calls is not given here.

What was measured:
[1] = biological target: T1, Nucleotide-binding oligomerization domain-containing protein 2 (Homo sapiens, UniProt Q9HC29); test: Antagonist activity at NOD2 in human THP-1 cells assessed as inhibition of MDP-induced IL8 mRNA expression preincubated for 1 hr followed by MDP addition and measured after 90 mins by qRT-PCR analysis; format: cell-based; settings: filed as antagonist, dose 1-10 µM, time 150.0 min
T1 sequence (Q9HC29 whole entry, the tested form may be a part): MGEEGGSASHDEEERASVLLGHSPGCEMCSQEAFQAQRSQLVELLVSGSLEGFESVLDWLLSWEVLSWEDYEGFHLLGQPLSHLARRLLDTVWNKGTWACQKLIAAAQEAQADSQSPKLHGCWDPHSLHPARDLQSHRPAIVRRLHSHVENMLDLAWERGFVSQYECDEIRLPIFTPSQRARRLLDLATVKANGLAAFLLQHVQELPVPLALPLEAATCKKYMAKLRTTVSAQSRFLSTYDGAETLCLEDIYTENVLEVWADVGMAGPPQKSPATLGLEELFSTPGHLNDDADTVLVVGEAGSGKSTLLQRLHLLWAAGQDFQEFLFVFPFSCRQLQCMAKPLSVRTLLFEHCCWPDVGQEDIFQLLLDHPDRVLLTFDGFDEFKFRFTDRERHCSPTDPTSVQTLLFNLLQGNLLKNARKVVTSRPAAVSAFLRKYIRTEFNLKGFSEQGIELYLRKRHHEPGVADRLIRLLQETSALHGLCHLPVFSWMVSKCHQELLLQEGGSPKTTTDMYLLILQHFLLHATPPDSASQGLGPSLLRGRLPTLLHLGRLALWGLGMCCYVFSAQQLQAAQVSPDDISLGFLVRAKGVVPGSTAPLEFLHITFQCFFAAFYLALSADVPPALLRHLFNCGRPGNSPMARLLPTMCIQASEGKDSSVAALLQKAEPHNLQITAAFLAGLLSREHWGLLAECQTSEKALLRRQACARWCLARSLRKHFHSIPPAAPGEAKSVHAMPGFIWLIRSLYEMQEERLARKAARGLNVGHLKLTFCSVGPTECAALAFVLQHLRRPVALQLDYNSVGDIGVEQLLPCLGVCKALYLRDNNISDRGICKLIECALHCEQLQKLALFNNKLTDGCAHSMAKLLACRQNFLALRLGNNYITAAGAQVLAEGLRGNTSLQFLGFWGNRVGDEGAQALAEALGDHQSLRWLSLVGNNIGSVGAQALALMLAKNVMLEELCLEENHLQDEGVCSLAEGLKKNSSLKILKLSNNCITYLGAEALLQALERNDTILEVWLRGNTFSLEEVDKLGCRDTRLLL
In short: (§1)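 THP-1 cells in RPMI-1640 with 10% FBS, treated with compound (1.0 or 10 µM) or vehicle for 1 h. Then stimulated 90 min with C12-iE-DAP 500 ng/mL (NOD1) or MDP (NOD2). IL-6, TNF-α and IL-8 mRNA measured by qRT-PCR. Mean ± SD, n = 6, two-tailed t-test.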

[2] = biological target: T2, Nucleotide-binding oligomerization domain-containing protein 1 (Homo sapiens) (UniProt Q9Y239); test: Antagonist activity at NOD1 in human THP-1 cells assessed as inhibition of C12-iE-DAP-induced IkappaBalpha degradation at 1 to 10 uM preincubated for 1 hr followed by C12-iE-DAP addition and measured after 30 mins by Western blot analysis; format: cell-based; settings: filed as antagonist, dose 1-10 µM, time 1.5 hrs
T2 sequence (whole entry): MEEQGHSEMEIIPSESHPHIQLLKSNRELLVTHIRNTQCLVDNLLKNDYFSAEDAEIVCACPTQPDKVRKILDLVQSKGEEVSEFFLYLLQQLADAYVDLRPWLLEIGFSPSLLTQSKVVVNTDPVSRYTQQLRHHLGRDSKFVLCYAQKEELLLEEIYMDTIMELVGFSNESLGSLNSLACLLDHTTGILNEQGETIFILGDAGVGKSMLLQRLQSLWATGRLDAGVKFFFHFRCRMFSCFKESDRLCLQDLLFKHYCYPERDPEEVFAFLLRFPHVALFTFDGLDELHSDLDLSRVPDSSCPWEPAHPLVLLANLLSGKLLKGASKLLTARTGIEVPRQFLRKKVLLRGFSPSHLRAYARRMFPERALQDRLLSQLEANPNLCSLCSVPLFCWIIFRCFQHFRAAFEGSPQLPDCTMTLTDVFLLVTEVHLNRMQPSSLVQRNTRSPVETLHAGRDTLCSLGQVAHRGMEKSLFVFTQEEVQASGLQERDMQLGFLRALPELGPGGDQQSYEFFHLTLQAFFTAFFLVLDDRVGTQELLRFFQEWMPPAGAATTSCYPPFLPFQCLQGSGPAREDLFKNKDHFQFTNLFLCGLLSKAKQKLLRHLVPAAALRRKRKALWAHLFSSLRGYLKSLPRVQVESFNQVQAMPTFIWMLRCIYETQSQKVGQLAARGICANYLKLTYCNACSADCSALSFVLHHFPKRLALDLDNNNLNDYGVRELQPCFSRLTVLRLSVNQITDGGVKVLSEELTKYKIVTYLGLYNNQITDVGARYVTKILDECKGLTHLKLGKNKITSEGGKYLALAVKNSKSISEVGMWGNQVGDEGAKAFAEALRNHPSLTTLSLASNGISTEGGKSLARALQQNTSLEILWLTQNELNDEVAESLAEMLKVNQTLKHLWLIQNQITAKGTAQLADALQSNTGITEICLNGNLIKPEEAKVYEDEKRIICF
In short: (§2)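 Serum-starved THP-1 cells pretreated with compound (1.0 or 10 µM) or without for 1 h. Then C12-iE-DAP 500 ng/mL (NOD1) or MDP (NOD2) for 30 min. Lysed in cold whole-cell buffer. Western blot for IκBα and for total and phospho RIP2, IKKα/β, p65, JNK, p38 and ERK1/2. β-actin as loading control.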

[3] = biological target: T2, Nucleotide-binding oligomerization domain-containing protein 1 (Homo sapiens); test: Antagonist activity at NOD1 in human THP-1 cells assessed as inhibition of C12-iE-DAP-induced increase in RIP2 phosphorylation at 1 to 10 uM preincubated for 1 hr followed by C12-iE-DAP addition and measured after 30 mins by Western blot analysis; format: cell-based; settings: filed as antagonist, dose 1-10 µM, time 1.5 hrs; in short: as §2
[4] = biological target: T1, Nucleotide-binding oligomerization domain-containing protein 2; test: Antagonist activity at NOD2 in human THP-1 cells assessed as inhibition of MDP-induced TNFalpha mRNA expression preincubated for 1 hr followed by MDP addition and measured after 90 mins by qRT-PCR analysis; format: cell-based; settings: filed as antagonist, dose 1-10 µM, time 150.0 min; in short: as §1
[5] = biological target: T2, Nucleotide-binding oligomerization domain-containing protein 1 (Homo sapiens); test: Antagonist activity at NOD1 in human THP-1 cells assessed as inhibition of C12-iE-DAP-induced IL6 mRNA expression preincubated for 1 hr followed by C12-iE-DAP addition and measured after 90 mins by qRT-PCR analysis; format: cell-based; settings: filed as antagonist, dose 1-10 µM, time 150.0 min; in short: as §1
[6] = biological target: T1, Nucleotide-binding oligomerization domain-containing protein 2; test: Antagonist activity at NOD2 in human THP-1 cells assessed as inhibition of MDP-induced increase in IKKalpha/beta phosphorylation preincubated for 1 hr followed by MDP addition and measured after 30 mins by Western blot analysis; format: cell-based; settings: filed as antagonist, dose 1-10 µM, time 1.5 hrs; in short: as §2
[7] = biological target: T2, Nucleotide-binding oligomerization domain-containing protein 1 (Homo sapiens); test: Antagonist activity at NOD1 in human THP-1 cells assessed as inhibition of C12-iE-DAP-induced TNFalpha mRNA expression preincubated for 1 hr followed by C12-iE-DAP addition and measured after 90 mins by qRT-PCR analysis; format: cell-based; settings: filed as antagonist, dose 1-10 µM, time 150.0 min; in short: as §1
[8] = biological target: T1, Nucleotide-binding oligomerization domain-containing protein 2; test: Antagonist activity at NOD2 in human THP-1 cells assessed as inhibition of MDP-induced increase in p38 phosphorylation preincubated for 1 hr followed by MDP addition and measured after 30 mins by Western blot analysis; format: cell-based; settings: filed as antagonist, dose 1-10 µM, time 1.5 hrs; in short: as §2
[9] = Toxicity in mouse B16-F10 cells implanted C57BL/6 mouse assessed as change in body weight at 50 mg/kg, iv administered every other day for 15 days; format: organism-based; settings: in vivo, 360 h, time 15 day
[10] = biological target: T1, Nucleotide-binding oligomerization domain-containing protein 2; test: Antagonist activity at NOD2 in human THP-1 cells assessed as inhibition of MDP-induced IL6 mRNA expression preincubated for 1 hr followed by MDP addition and measured after 90 mins by qRT-PCR analysis; format: cell-based; settings: filed as antagonist, dose 1-10 µM, time 150.0 min; in short: as §1
[11] = biological target: T2, Nucleotide-binding oligomerization domain-containing protein 1 (Homo sapiens); test: (§3) Antagonist activity at NOD1 in HEK-Blue hNOD1 cells assessed as inhibition of C12-iE-DAP-induced NFkappaB activation-mediated SEAP release preincubated for 3 hrs followed by C12-iE-DAP addition and measured after 20 hrs by spectrophotometric method; format: cell-based; settings: filed as antagonist, time 23.0 hrs
[12] = biological target: T3, Nucleotide-binding oligomerization domain-containing protein 1 (Homo sapiens, UniProt Q9Y239); test: as §3; format: cell-based
T3 sequence (Q9Y239 whole entry): T2 sequence (whole entry)

O=C(NCCCOc1ccc(C(F)(F)F)cc1)c1cc2ncn(CC(=O)N3CCCC(F)(F)C3)c(=O)c2cc1-c1cccc(Cl)c1
inhibition [1]: Dose-dependent effect | inhibition [2]: Active | inhibition [3]: Active | inhibition [4]: Dose-dependent effect | inhibition [5]: Dose-dependent effect | inhibition [6]: Dose-dependent effect | inhibition [7]: Dose-dependent effect | inhibition [8]: Dose-dependent effect | Activity [9]: Non-Toxic | inhibition [10]: Dose-dependent effect | inhibition [11]: Dose-dependent effect | IC50 [12]: 1130 nM
